Laboratory results taken from ChEMBL document CHEMBL1145777 (J Med Chem, 2003).

Legend:
[1] = biological target: Kappa-type opioid receptor (Cavia porcellus) (UniProt P41144); assay: Ratio of binding affinity of Opioid receptor kappa 1 to Opioid receptor mu 1 to Opioid receptor delta 1; kappa:mu:delta = 15:18:1
[2] = Binding affinity towards Opioid receptor delta 1 from guinea pig brain using [3H]naltrindole as radioligand
Mu-type opioid receptor = Mu-type opioid receptor (Cavia porcellus, UniProt P97266); assay: Binding affinity towards Opioid receptor mu 1 from guinea pig brain using [3H]DAMGO as radioligand
[3] = biological target: Kappa-type opioid receptor (Cavia porcellus) (UniProt P41144); assay: Ratio of binding affinity of Opioid receptor kappa 1 to Opioid receptor mu 1 to Opioid receptor delta 1; kappa:mu:delta = 4:3:1
[4] = biological target: Kappa-type opioid receptor (Cavia porcellus, UniProt P41144); assay: Binding affinity towards Opioid receptor kappa 1 from guinea pig brain using [3H]U-69593 as radioligand
Outline: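 Uses 1 nM [3H]U69,593 with guinea pig brain membrane protein (500 µg), 12 concentrations, 50 mM Tris-HCl pH 7.5, 60 min at 25 °C. Nonspecific binding with 10 µM naloxone. Filters pre-soaked in 0.1% polyethylenimine; bound label counted.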

[5] = biological target: Kappa-type opioid receptor (Cavia porcellus) (UniProt P41144); assay: Ratio of binding affinity of Opioid receptor kappa 1 to Opioid receptor mu 1 to Opioid receptor delta 1; kappa:mu:delta = 5:3:1
[6] = biological target: Kappa-type opioid receptor (Cavia porcellus) (UniProt P41144); assay: Ratio of binding affinity of Opioid receptor kappa 1 to Opioid receptor mu 1 to Opioid receptor delta 1; kappa:mu:delta = 36:14:1
[7] = biological target: Kappa-type opioid receptor (Cavia porcellus) (UniProt P41144); assay: Ratio of binding affinity of Opioid receptor kappa 1 to Opioid receptor mu 1 to Opioid receptor delta 1; kappa:mu:delta = 12:38:1
[8] = biological target: Kappa-type opioid receptor (Cavia porcellus) (UniProt P41144); assay: Ratio of binding affinity of Opioid receptor kappa 1 to Opioid receptor mu 1 to Opioid receptor delta 1; kappa:mu:delta = 26:81:1
[9] = biological target: Kappa-type opioid receptor (Cavia porcellus) (UniProt P41144); assay: Ratio of binding affinity of Opioid receptor kappa 1 to Opioid receptor mu 1 to Opioid receptor delta 1; kappa:mu:delta = 9:1:1
[10] = biological target: Kappa-type opioid receptor (Cavia porcellus) (UniProt P41144); assay: Ratio of binding affinity of Opioid receptor kappa 1 to Opioid receptor mu 1 to Opioid receptor delta 1; kappa:mu:delta = 13:10:1
[11] = biological target: Kappa-type opioid receptor (Cavia porcellus) (UniProt P41144); assay: Ratio of binding affinity of Opioid receptor kappa 1 to Opioid receptor mu 1 to Opioid receptor delta 1; kappa:mu:delta = 12:4:1
[12] = biological target: Kappa-type opioid receptor (Cavia porcellus) (UniProt P41144); assay: Ratio of binding affinity of Opioid receptor kappa 1 to Opioid receptor mu 1 to Opioid receptor delta 1; kappa:mu:delta = 45:12:1
[13] = biological target: Kappa-type opioid receptor (Cavia porcellus) (UniProt P41144); assay: Ratio of binding affinity of Opioid receptor kappa 1 to Opioid receptor mu 1 to Opioid receptor delta 1; kappa:mu:delta = 10:9:1

Chain of Kappa-type opioid receptor (P41144 whole entry): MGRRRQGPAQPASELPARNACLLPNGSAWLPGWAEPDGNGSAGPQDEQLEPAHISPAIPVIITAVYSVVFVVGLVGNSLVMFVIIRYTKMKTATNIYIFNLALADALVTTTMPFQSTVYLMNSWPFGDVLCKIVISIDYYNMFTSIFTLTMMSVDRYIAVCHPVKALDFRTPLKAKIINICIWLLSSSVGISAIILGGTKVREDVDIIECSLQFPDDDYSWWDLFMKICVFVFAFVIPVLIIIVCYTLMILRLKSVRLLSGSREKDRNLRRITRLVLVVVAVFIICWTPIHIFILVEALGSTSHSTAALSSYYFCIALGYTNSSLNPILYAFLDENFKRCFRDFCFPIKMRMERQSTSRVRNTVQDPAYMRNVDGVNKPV
Chain of Kappa-type opioid receptor (Cavia porcellus) (P41144 whole entry): as above
Chain of Mu-type opioid receptor (P97266 whole entry): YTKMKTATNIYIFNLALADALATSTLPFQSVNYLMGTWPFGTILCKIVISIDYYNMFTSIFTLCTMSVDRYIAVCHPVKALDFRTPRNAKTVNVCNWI

For `C[C@H]1C2Cc3ccc(NCCc4ccccc4)cc3[C@@]1(C)CCN2CC1CC1`, which Ratio [1] is on record?
Its Ratio is 15.

And the Ki [2]?
The Ki was 160 nM.

Which Ki (Mu-type opioid receptor) does the source give for `C[C@H]1C2Cc3ccc(Nc4ccc(C(C)(C)C)cc4)cc3[C@@]1(C)CCN2CC1CC1` here?
Its Ki is 18 nM.

And the Ratio [3]?
Its Ratio is 4.

And the Ki [4]?
Its Ki is 14 nM.

What does the source list for `C[C@H]1C2Cc3ccc(Nc4ccc(Cl)c(Cl)c4)cc3[C@@]1(C)CCN2CC1CC1`?
Ki (Mu-type opioid receptor): 8.4 nM; Ratio [5]: 5; Ki [4]: 5.7 nM

For `C[C@H]1C2Cc3cc4cc[nH]c4cc3[C@@]1(C)CCN2CC1CC1`, which Ki (Mu-type opioid receptor) is on record?
Its Ki is 18 nM.

What about the Ratio [6] of the same molecule?
The Ratio was 36.

And the Ki [4]?
The Ki was 7 nM.

With `C[C@H]1C2Cc3ccc(NCc4ccccc4)cc3[C@@]1(C)CCN2CC1CC1` (stereo in doubt; 25) as the molecule, how does the Ratio [7] read?
Its Ratio is 12.

For `C[C@H]1C2Cc3ccc(NCc4ccccc4)cc3[C@@]1(C)CCN2CC1CC1` (single isomer, unassigned; (-)), which Ratio [8] is on record?
The Ratio was 26.

With `C[C@H]1C2Cc3ccc(Nc4ccc(N(C)C)cc4)cc3[C@@]1(C)CCN2CC1CC1` as the molecule, how does the Ki (Mu-type opioid receptor) read?
Its Ki is 70 nM.

What about the Ratio [9] of the same molecule?
The Ratio was 9.

What about the Ki [4] of the same molecule?
The Ki was 8.8 nM.

What does the source list for `C[C@H]1C2Cc3ccc(N(C)Cc4ccccc4)cc3[C@@]1(C)CCN2CC1CC1`?
Ratio [10]: 13; Ki [2]: 570 nM

What does the source list for `C[C@H]1C2Cc3ccc(N4CCCCC4)cc3[C@@]1(C)CCN2CC1CC1`?
Ki (Mu-type opioid receptor): 95 nM; Ratio [11]: 12; Ki [2]: 3600 nM

With `COc1ccccc1Nc1ccc2c(c1)[C@@]1(C)CCN(CC3CC3)C(C2)[C@@H]1C` as the molecule, how does the Ki (Mu-type opioid receptor) read?
The Ki was 8.5 nM.

What about the Ratio [12] of the same molecule?
Its Ratio is 45.

What about the Ki [4] of the same molecule?
Its Ki is 2.2 nM.

What does the source list for `C[C@H]1C2Cc3ccc(Nc4ccc(Cl)cc4)cc3[C@@]1(C)CCN2CC1CC1`?
Ki (Mu-type opioid receptor): 3 nM; Ratio [13]: 10; Ki [4]: 2.5 nM
